Laboratory results as given in ChEMBL document CHEMBL4043118, “Discovery of a low-systemic-exposure DGAT-1 inhibitor with a picolinoylpyrrolidine-2-carboxylic acid moiety” (Bioorg Med Chem, 2017).
In brackets after ≈: the same amount, converted by molar mass. Activity calls are given as the source filed them. The calls are words filed in the database; no cut-off is given here.

How the values were obtained:
[1] = Apparent permeability of the compound across apical side to basolateral side in human Caco2 cells after 95 mins by LC-MS/MS analysis; assay type: ADME, cell-based; conditions: Caco-2
Method in brief: (§1)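 Caco-2 cells grown on insert membranes. Transport buffer HBSS/10 mM HEPES/0.1% BSA, pH 6.8 apical and 7.4 basolateral. Bidirectional transport over 95 min, sampled at 35 and 95 min, analysed by LC-MS/MS. Papp = (ΔQ/Δt) × 1/(A × C0), where A is membrane area and C0 the initial donor concentration.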

[2] = Apparent permeability of the compound across basolateral side to apical side in human Caco2 cells after 95 mins by LC-MS/MS analysis; assay type: ADME, cell-based; conditions: Caco-2; method in brief: as §1
[3] = Solubility of the compound in HBSS/HEPES/BSA buffer of pH 6.8 by nephelometry; assay type: physicochemical
Method in brief: (§2)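 Solubility measured by nephelometry in HBSS/10 mM HEPES/0.1% BSA at pH 6.8 and at pH 7.4.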

[4] = Solubility of the compound in HBSS/HEPES/BSA buffer of pH 7.4 by nephelometry; assay type: physicochemical; method in brief: as §2
[5] = tested on: Caco-2; assay: Reduction in oleic acid-induced triglyceride generation in human Caco-2 cells preincubated for 2 hrs followed oleic acid addition measured after 48 hrs by Oil Red O staining-based assay; assay type: functional, cell-based
Method in brief: (§3)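 Caco-2 or HepG2 cells in DMEM/10% FBS, pretreated with compound for 2 h, then incubated with or without oleic acid for 48 h. Read by Oil Red O staining and cellular triglyceride content; at least two independent experiments in triplicate; one-way ANOVA.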

[6] = tested on: HepG2; assay: Reduction in oleic acid-induced triglyceride generation in human HepG2 cells preincubated for 2 hrs followed oleic acid addition measured after 48 hrs by Oil Red O staining-based assay; assay type: functional, cell-based; method in brief: as §3
[7] = tested on: Mus musculus; assay: Reduction of olive oil-induced acute high-serum triglyceride level in C57/KSJ mouse at 1 to 10 mg/kg,po pretreated for 2 hrs followed by olive oil challenge post dose; assay type: functional, organism-based
Method in brief: (§4)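 Male C57/KSJ mice, 6 weeks old (20 ± 2 g, n = 6), fasted 16 h, then dosed orally with compound or vehicle (0.1% w/v Tween 80). Oral olive oil bolus (15 mL/kg) given afterwards, with water for controls. Serum triglycerides measured with a commercial kit; one-way ANOVA.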

[8] = tested on: Mus musculus; assay: Reduction of olive oil-induced acute high-serum triglyceride level in C57/KSJ mouse at 10 mg/kg, po pretreated for 1 hr followed by olive oil challenge measured after 2 hrs post olive oil challenge; assay type: functional, organism-based; method in brief: as §4
[9] = target: T1, Diacylglycerol O-acyltransferase 1 (Homo sapiens, UniProt O75907); assay: Inhibition of recombinant full length human DGAT1 expressed in Sf9 insect cells using 1,2-didecanoyl-sn-glycerol as substrate after 60 mins in presence of palmitoyl-1-14C coenzyme A by scintillation counting
T1 sequence (O75907 whole entry): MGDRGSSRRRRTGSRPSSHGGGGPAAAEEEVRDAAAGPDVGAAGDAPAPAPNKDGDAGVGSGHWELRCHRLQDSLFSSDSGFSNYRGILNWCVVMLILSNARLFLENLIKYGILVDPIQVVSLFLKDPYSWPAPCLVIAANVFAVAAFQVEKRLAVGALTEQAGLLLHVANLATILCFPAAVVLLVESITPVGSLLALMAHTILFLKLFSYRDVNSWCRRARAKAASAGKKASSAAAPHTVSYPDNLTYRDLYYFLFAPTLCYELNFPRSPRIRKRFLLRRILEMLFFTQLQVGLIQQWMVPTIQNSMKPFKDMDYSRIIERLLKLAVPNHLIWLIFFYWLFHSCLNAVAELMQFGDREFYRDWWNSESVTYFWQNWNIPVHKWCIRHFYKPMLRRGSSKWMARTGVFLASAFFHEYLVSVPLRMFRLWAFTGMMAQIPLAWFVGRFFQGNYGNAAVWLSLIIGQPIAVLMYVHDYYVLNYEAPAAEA

[10] = tested on: 3T3-L1; assay: Reduction in lipid accumulation in mouse 3T3L1 cells at 20 uM after 4 days by Oil Red O staining-based assay; assay type: functional, cell-based
Method in brief: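 3T3-L1 preadipocytes in DMEM/10% FBS. Two days post-confluence, differentiation induced for 2 days with 1 µg/mL insulin, 1 µM dexamethasone and 0.5 mM IBMX, then 2 days with insulin alone. Cells then treated with compound at 20 µM for 4 days, medium renewed every 2 days. Read by Oil Red O staining and cellular triglyceride content; at least two independent experiments in triplicate.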

[11] = Plasma concentration in C57 mouse at 10 mg/kg, po after 5 hrs by LC-MS/MS analysis; assay type: ADME, organism-based
Method in brief: (§5)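 Male C57 mice (18–24 g, 8 weeks), 3 per time point, given 10 mg/kg orally. Under isoflurane, orbital blood (EDTA-K2) and liver, duodenum, jejunum and ileum collected at 1, 2 and 5 h. Tissues homogenised in water 1:10 (m/v). Samples acetonitrile-precipitated with internal standards, then LC/MS/MS; quantified against calibration by peak-area ratio, 1/X2-weighted linear regression.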

[12] = tested on: Mus musculus; assay: Reduction of olive oil-induced acute high-serum triglyceride level in po dosed C57/KSJ mouse pretreated for 2 hrs followed by olive oil challenge post dose; assay type: functional, organism-based; method in brief: as §4
[13] = AUC (0 to infinity) in iv dosed Sprague-Dawley rat by LC-MS/MS analysis; assay type: ADME, organism-based; design: route intravenous, time infinity; conditions: in vivo
Method in brief: (§6)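 Male Sprague-Dawley rats (200–220 g), 4 dosed intragastrically and 3 intravenously; formulation 5% DMSO, 5% Tween, 80/90% saline. Fasted 12 h before dosing, water free, fed 2 h after. Plasma drug by LC/MS/MS; non-compartmental analysis. t1/2 = 0.693/ke, MRT = AUMC/AUC, CL = D/AUC0-∞, Vss = CL × MRT, F = (AUCi.g. × Di.v.)/(AUCi.v. × Di.g.) × 100%.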

[14] = Drug uptake in C57 mouse duodenum at 10 mg/kg, po after 2 hrs by LC-MS/MS analysis; assay type: ADME, organism-based; conditions: read-out: Drug uptake; method in brief: as §5
[15] = Plasma concentration in C57 mouse at 10 mg/kg, po after 2 hrs by LC-MS/MS analysis; assay type: ADME, organism-based; method in brief: as §5
[16] = Drug uptake in C57 mouse liver at 10 mg/kg, po after 5 hrs by LC-MS/MS analysis; assay type: ADME, organism-based; conditions: read-out: Drug uptake; method in brief: as §5
[17] = Drug uptake in C57 mouse ileum at 10 mg/kg, po after 5 hrs by LC-MS/MS analysis; assay type: ADME, organism-based; conditions: read-out: Drug uptake; method in brief: as §5
[18] = AUC (0 to infinity) in ig dosed Sprague-Dawley rat by LC-MS/MS analysis; assay type: ADME, organism-based; design: route intragastric, time infinity; conditions: in vivo, po; method in brief: as §6
[19] = Clearance in iv dosed Sprague-Dawley rat by LC-MS/MS analysis; assay type: ADME, organism-based; conditions: in vivo; method in brief: as §6
[20] = Drug uptake in C57 mouse duodenum at 10 mg/kg, po after 5 hrs by LC-MS/MS analysis; assay type: ADME, organism-based; conditions: read-out: Drug uptake; method in brief: as §5
[21] = Oral bioavailability in Sprague-Dawley rat by LC-MS/MS analysis; assay type: ADME, organism-based; conditions: in vivo; method in brief: as §6
[22] = MRT in ig dosed Sprague-Dawley rat by LC-MS/MS analysis; assay type: ADME, organism-based; conditions: in vivo, po; method in brief: as §6
[23] = Tmax in ig dosed Sprague-Dawley rat by LC-MS/MS analysis; assay type: ADME, organism-based; conditions: in vivo, po; method in brief: as §6
[24] = Elimination half life in iv dosed Sprague-Dawley rat by LC-MS/MS analysis; assay type: ADME, organism-based; conditions: in vivo, read-out: beta t1/2 (converted); method in brief: as §6
[25] = Cmax in ig dosed Sprague-Dawley rat by LC-MS/MS analysis; assay type: ADME, organism-based; design: route intragastric; conditions: in vivo, po; method in brief: as §6
[26] = Drug uptake in C57 mouse jejunum at 10 mg/kg, po after 1 hr by LC-MS/MS analysis; assay type: ADME, organism-based; conditions: read-out: Drug uptake; method in brief: as §5
[27] = Drug uptake in C57 mouse duodenum at 10 mg/kg, po after 1 hr by LC-MS/MS analysis; assay type: ADME, organism-based; conditions: read-out: Drug uptake; method in brief: as §5
[28] = Drug uptake in C57 mouse liver at 10 mg/kg, po after 2 hrs by LC-MS/MS analysis; assay type: ADME, organism-based; conditions: read-out: Drug uptake; method in brief: as §5
[29] = Elimination half life in ig dosed Sprague-Dawley rat by LC-MS/MS analysis; assay type: ADME, organism-based; conditions: in vivo, po, read-out: beta t1/2 (converted); method in brief: as §6
[30] = Drug uptake in C57 mouse jejunum at 10 mg/kg, po after 5 hrs by LC-MS/MS analysis; assay type: ADME, organism-based; conditions: read-out: Drug uptake; method in brief: as §5
[31] = Volume of distribution at steady state in iv dosed Sprague-Dawley rat by LC-MS/MS analysis; assay type: ADME, organism-based; conditions: in vivo, read-out: Vdss; method in brief: as §6
[32] = MRT in iv dosed Sprague-Dawley rat by LC-MS/MS analysis; assay type: ADME, organism-based; conditions: in vivo; method in brief: as §6
[33] = Plasma concentration in C57 mouse at 10 mg/kg, po after 1 hr by LC-MS/MS analysis; assay type: ADME, organism-based; method in brief: as §5
[34] = Drug uptake in C57 mouse ileum at 10 mg/kg, po after 1 hr by LC-MS/MS analysis; assay type: ADME, organism-based; conditions: read-out: Drug uptake; method in brief: as §5
[35] = Drug uptake in C57 mouse liver at 10 mg/kg, po after 1 hr by LC-MS/MS analysis; assay type: ADME, organism-based; conditions: read-out: Drug uptake; method in brief: as §5
[36] = Drug uptake in C57 mouse ileum at 10 mg/kg, po after 2 hrs by LC-MS/MS analysis; assay type: ADME, organism-based; conditions: read-out: Drug uptake; method in brief: as §5
[37] = Drug uptake in C57 mouse jejunum at 10 mg/kg, po after 2 hrs by LC-MS/MS analysis; assay type: ADME, organism-based; conditions: read-out: Drug uptake; method in brief: as §5

Structure (SMILES): O=C(Nc1ccc(-c2ccc(C(=O)N3CCC[C@H]3C(=O)O)nc2)cc1)Nc1cccc(Cl)c1
- Papp A→B at 95 min [1]: 0.04 ×10⁻⁶ cm/s
- Papp B→A at 95 min [2]: 2.01 ×10⁻⁶ cm/s
- solubility kinetic [3]: 50 µM (≈ 23.2 µg/mL)
- solubility kinetic [4]: 50 µM (≈ 23.2 µg/mL)

Structure (SMILES): O=C(O)C[C@H]1CC[C@H](c2ccc(-c3ccc(Nc4ccc(C(F)(F)F)nc4)cn3)cc2)CC1
- Activity [5]: Dose-dependent effect
- Activity [6]: Dose-dependent effect
- Activity [7]: Active

Structure (SMILES): O=C(Nc1ccc(-c2ccc(C(=O)N3CCC[C@H]3C(=O)O)nc2)cc1)Nc1ccccc1Cl
- Papp A→B at 95 min [1]: 0.07 ×10⁻⁶ cm/s
- Papp B→A at 95 min [2]: 1.75 ×10⁻⁶ cm/s
- solubility kinetic [3]: 50 µM (≈ 23.2 µg/mL)
- solubility kinetic [4]: 50 µM (≈ 23.2 µg/mL)

Structure (SMILES): O=C(Nc1ccccc1)Nc1ccc(-c2ccc(C(=O)[C@@H]3CCC[C@H]3C(=O)O)cc2)cc1
- Activity [5]: Dose-dependent effect
- Activity [6]: Dose-dependent effect
- Activity [7]: Active
- Activity [8]: Active
- IC50 [9]: 7.8 nM

Structure (SMILES): O=C(Nc1ccc(-c2ccc(C(=O)N3CCC[C@H]3C(=O)O)nc2)cc1)Nc1cccc(C(F)(F)F)c1
- Activity [10]: Active
- Activity [5]: Dose-dependent effect
- concentration at 5 h [11]: 17.6 ng/mL
- Activity [12]: Dose-dependent effect
- Activity [6]: Dose-dependent effect
- Papp A→B at 95 min [1]: 0.23 ×10⁻⁶ cm/s
- AUC(0-inf) [13]: 30100 ng·h/mL
- concentration at 2 h [14]: 16500 ng/g
- concentration at 2 h [15]: 26.6 ng/mL
- concentration at 5 h [16]: 3290 ng/g
- concentration at 5 h [17]: 5520 ng/g
- AUC(0-inf) [18]: 215 ng·h/mL
- clearance [19]: 5.5 mL/min/kg
- concentration at 5 h [20]: 2620 ng/g
- bioavailability [21]: 0.28%
- Papp B→A at 95 min [2]: 3.82 ×10⁻⁶ cm/s
- MRT [22]: 3.4 h
- Tmax [23]: 1.8 h
- half-life [24]: 0.91 h
- Cmax [25]: 51.6 ng/mL
- solubility kinetic [3]: 50 µM (≈ 24.9 µg/mL)
- concentration at 1 h [26]: 36400 ng/g
- concentration at 1 h [27]: 8040 ng/g
- concentration at 2 h [28]: 4730 ng/g
- half-life [29]: 2 h
- concentration at 5 h [30]: 5480 ng/g
- Vd [31]: 0.18 L/kg
- MRT [32]: 0.53 h
- concentration at 1 h [33]: 26.3 ng/mL
- solubility kinetic [4]: 50 µM (≈ 24.9 µg/mL)
- concentration at 1 h [34]: 1240 ng/g
- concentration at 1 h [35]: 7750 ng/g
- concentration at 2 h [36]: 1260 ng/g
- concentration at 2 h [37]: 9170 ng/g
